Read-outs that look alike come from different tables or passages of the source.
Columns and labels:
[1] = type: in vivo, human; settings: for CL/F: mean ± SD
Procedure, shortened: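 Healthy Chinese adults took 200 or 400 mg test compound once daily for 8 days. Blood was drawn pre/post-dose Day 1, pre-dose Days 2–8 and post-dose Day 8. Parent and main metabolite were measured by validated LC-MS/MS after protein precipitation, with deuterated internal standards. Linear ranges: 2.00–2000 and 10.0–10,000 ng/mL. Noncompartmental analysis used trapezoidal AUC. CL/F came from AUCtau. Below-limit values counted as zero.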

Chinese healthy subjects [2] = experiment: 24-hour urinary glucose excretion; type: in vivo, human
Procedure, shortened: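 Randomized, double-blind, placebo-controlled study in healthy Chinese adults given 200 or 400 mg test compound or placebo orally once daily before the first meal for 8 days. Post-dose urine was pooled over 24 h in 0–8 h and 8–24 h fractions on Day 1 and Day 8. Glucose was assayed centrally, with results withheld from investigators, and reported as absolute excretion.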

Chinese healthy subjects [3] = type: in vivo, human
Procedure, shortened: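 Safety population comprised all randomized subjects receiving ≥1 double-blind dose (200 or 400 mg daily test compound or placebo, 8 days), analysed by treatment received. TEAEs were counted from first dose to study end and graded by NCI-CTCAE. Vital signs, ECG and local-lab haematology, coagulation, biochemistry, serology, urinalysis and pregnancy tests were monitored. Summaries were descriptive, with no significance testing.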

SGLT2 = settings: cited from earlier work
[4] = cited from earlier work
[5] = test system: healthy volunteers in the United States; settings: achieved at the 300mg dose, study LX4211-1-101; cited from earlier work
[6] = across sotagliflozin treatment groups
[7] = sotagliflozin 200 mg qd, 8 days, N=9
[8] = sotagliflozin 400 mg qd, 8 days, N=9
[9] = co-administered with food (high fat/high caloric)

Structure (SMILES): CCOc1ccc(Cc2cc([C@@H]3O[C@H](SC)[C@@H](O)[C@H](O)[C@H]3O)ccc2Cl)cc1 [Sotagliflozin]
- degree of accumulation ([1]; 200 or 400 mg qd for 8 days): less than 2 fold
- estimated increase for AUCtau for a 2-fold increase between doses ([1]; Day 1, 200 to 400 mg): 2.02 fold
- estimated increase for Cmax for a 2-fold increase between doses ([1]; Day 1, 200 to 400 mg): 1.56 fold
- estimated increase for AUCtau for a 2-fold increase between doses ([1]; Day 8, 200 to 400 mg): 1.70 fold
- estimated increase for Cmax for a 2-fold increase between doses ([1]; Day 8, 200 to 400 mg): 1.89 fold
- half-life ([1]; human, plasma, oral, 400 mg, Mean t1/2z, range over 200 and 400 mg dose levels, Day 8): 20.5 to 22.4 h
- CL/F ([1]; sotagliflozin 200 mg qd, Day 8): 267 L/h
- CL/F ([1]; sotagliflozin 400 mg qd, Day 8): 307 L/h
- 24-hour UGE (Chinese healthy subjects [2]; sotagliflozin 200 mg qd, Day 1, mean (±SD)): 188.17 (±51.957) mmol
- 24-hour UGE (Chinese healthy subjects [2]; sotagliflozin 200 mg qd, Day 8, mean ± SD): 213.02 (±67.216) mmol
- 24-hour UGE (Chinese healthy subjects [2]; sotagliflozin 400 mg qd, Day 1, mean (±SD)): 250.18 (±38.063) mmol
- 24-hour UGE (Chinese healthy subjects [2]; sotagliflozin 400 mg qd, Day 8, mean ± SD): 263.90 (±56.665) mmol
- tolerability (Chinese healthy subjects [3]; 200 mg and 400 mg per day, 8 days): well tolerated
- PCSAs of QRS interval >110 ms, number of subjects (Chinese healthy subjects [3]; 200mg sotagliflozin, none increased from baseline ≥25%): 2
- asymptomatic alanine aminotransferase (ALT) increase (Chinese healthy subjects [3]; AE in 1 subject (400 mg group)): < 2 × upper limit of normal (ULN)
- constipation, number of subjects (Chinese healthy subjects [3]; [6]): 1
- dizziness, number of subjects (Chinese healthy subjects [3]; [6]): 2
- folliculitis, number of subjects (Chinese healthy subjects [3]; [6]): 1
- TEAE: Blood phosphorus increased (Chinese healthy subjects [3]; [7]): 1 (11.1%) n (%)
- TEAE: Chest discomfort (Chinese healthy subjects [3]; [7]): 1 (11.1%) n (%)
- TEAE: Dizziness (Chinese healthy subjects [3]; [7]): 1 (11.1%) n (%)
- TEAE: Folliculitis (Chinese healthy subjects [3]; [7]): 1 (11.1%) n (%)
- TEAE: Petechiae (Chinese healthy subjects [3]; [7]): 1 (11.1%) n (%)
- TEAE: Proteinuria (Chinese healthy subjects [3]; [7]): 1 (11.1%) n (%)
- TEAE: White blood cell count decreased (Chinese healthy subjects [3]; [7]): 1 (11.1%) n (%)
- increased blood ketone body (TEAE value) (Chinese healthy subjects [3]; sotagliflozin 400 mg group, 1 subject): 0.61 mmol/L
- TEAE: Alanine aminotransferase increased (Chinese healthy subjects [3]; [8]): 1 (11.1%) n (%)
- TEAE: Asthenia (Chinese healthy subjects [3]; [8]): 1 (11.1%) n (%)
- TEAE: Blood ketone body increased (Chinese healthy subjects [3]; [8]): 1 (11.1%) n (%)
- TEAE: Blood urine present (Chinese healthy subjects [3]; [8]): 1 (11.1%) n (%)
- TEAE: Constipation (Chinese healthy subjects [3]; [8]): 1 (11.1%) n (%)
- TEAE: Dermatitis (Chinese healthy subjects [3]; [8]): 1 (11.1%) n (%)
- TEAE: Dizziness (Chinese healthy subjects [3]; [8]): 1 (11.1%) n (%)
- TEAE: Haemorrhoidal haemorrhage (Chinese healthy subjects [3]; [8]): 1 (11.1%) n (%)
- TEAE: Headache (Chinese healthy subjects [3]; [8]): 1 (11.1%) n (%)
- TEAE: Mouth ulceration (Chinese healthy subjects [3]; [8]): 1 (11.1%) n (%)
- TEAEs considered treatment-related by the Investigator (Chinese healthy subjects [3]; sotagliflozin groups (200 and 400 mg)): 44.4%
- selectivity for SGLT2 than that for SGLT1 (SGLT2): 20 fold
- accumulation index at steady state ([4]; EMA data, European-American populations): about 2
- Cmax with food compared to fasted condition [4, 9]: ~2.5 fold
- total exposure with food compared to fasted condition [4, 9]: ~1.5 fold
- maximum 24 h UGE [5]: 44 g

— paper PMC9464004 (Drug Design, Development and Therapy, 2022)
